Experimental data: ChEMBL document CHEMBL4619791, “3-Difluoroalkyl Quaternary Oxindoles Inhibit Macrophage Pyroptosis by Blocking Inflammasome Recruitment of Caspase-1” (ACS Med Chem Lett, 2020)
The source made the active and inactive calls. No cut-off for these calls is given here.

Assays:
[1] = molecular target: NACHT, LRR and PYD domains-containing protein 3 (Mus musculus) (UniProt Q8R4B8); assay: Activation of NLRP3 inflammasome in LPS-primed mouse […] cells assessed as suppression of ATP-induced pyroptosis at 5 uM; assay type: cell-based; details: J774.A1
Sequence of NACHT, LRR and PYD domains-containing protein 3 (Mus musculus) (Q8R4B8 whole entry, the tested form may be a part): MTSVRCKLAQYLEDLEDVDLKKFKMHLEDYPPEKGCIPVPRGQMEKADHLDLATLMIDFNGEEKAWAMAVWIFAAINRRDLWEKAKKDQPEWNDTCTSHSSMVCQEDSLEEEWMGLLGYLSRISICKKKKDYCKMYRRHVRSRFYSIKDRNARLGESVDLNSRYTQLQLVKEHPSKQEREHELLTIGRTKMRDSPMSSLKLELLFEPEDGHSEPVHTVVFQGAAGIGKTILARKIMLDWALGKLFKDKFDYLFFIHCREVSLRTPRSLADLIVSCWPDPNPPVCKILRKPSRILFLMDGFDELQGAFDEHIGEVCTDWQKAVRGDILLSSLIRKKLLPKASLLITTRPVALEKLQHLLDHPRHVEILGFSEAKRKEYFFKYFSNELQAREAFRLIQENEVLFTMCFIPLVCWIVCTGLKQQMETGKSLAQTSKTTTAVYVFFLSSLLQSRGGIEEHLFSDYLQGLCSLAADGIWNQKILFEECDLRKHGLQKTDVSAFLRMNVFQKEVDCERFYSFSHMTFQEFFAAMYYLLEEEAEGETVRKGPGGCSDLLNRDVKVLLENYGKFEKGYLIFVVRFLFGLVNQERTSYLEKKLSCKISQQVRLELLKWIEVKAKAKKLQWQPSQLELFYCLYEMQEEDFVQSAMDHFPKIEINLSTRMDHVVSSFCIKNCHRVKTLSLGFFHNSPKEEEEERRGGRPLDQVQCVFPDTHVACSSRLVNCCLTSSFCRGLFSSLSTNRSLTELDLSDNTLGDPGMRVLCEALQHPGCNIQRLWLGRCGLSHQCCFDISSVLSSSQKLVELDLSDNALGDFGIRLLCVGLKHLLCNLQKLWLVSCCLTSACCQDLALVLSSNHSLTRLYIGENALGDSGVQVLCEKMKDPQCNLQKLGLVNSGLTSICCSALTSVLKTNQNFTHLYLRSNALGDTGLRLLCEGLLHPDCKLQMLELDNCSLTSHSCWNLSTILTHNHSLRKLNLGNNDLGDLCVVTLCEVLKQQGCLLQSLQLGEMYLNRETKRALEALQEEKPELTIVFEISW
Summary of the method: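 ATP used as a separate NLRP3 inflammasome activator in macrophages to induce pyroptosis.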

[2] = molecular target: T1, Gasdermin-D (Mus musculus) (UniProt Q9D8T2); assay: Inhibition of GSDMD cytosol-plasma membrane translocation in LPS-primed immortalized mouse […] cells at 5 uM followed by subsequent nigericin stimulation by immunofluorescence assay; assay type: cell-based; details: J774.A1
T1 sequence (whole entry): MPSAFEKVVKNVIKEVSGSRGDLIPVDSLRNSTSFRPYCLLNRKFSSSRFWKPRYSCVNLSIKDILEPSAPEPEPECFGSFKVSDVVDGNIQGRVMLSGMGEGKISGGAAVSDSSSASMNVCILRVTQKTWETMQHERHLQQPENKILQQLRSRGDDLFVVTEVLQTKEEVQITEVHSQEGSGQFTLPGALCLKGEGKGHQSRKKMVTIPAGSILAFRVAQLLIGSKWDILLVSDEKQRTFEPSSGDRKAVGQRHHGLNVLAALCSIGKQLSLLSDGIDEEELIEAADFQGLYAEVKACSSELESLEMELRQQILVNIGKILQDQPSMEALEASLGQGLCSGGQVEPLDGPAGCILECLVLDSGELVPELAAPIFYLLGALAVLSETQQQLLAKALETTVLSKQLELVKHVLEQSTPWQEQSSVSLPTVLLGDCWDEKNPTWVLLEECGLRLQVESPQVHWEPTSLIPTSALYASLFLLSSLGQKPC
Summary of the method: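 Macrophages were LPS-primed, then stimulated with nigericin, in immortalized and primary cells. Anti-GSDMD immunofluorescence, with line-intensity histograms of cytosol versus plasma-membrane localization. Mean ± SEM, n ≥ 3 independent experiments.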

Caspase-8 (Mus musculus) = molecular target: T2, Caspase-8 (Mus musculus) (UniProt O89110); assay: Inhibition of caspase-8 activity in LPS-primed immortalized mouse […] cells assessed as reduction in nigericin-induced caspase-8 cleavage at 5 uM by Western blot analysis; assay type: cell-based; details: J774.A1
T2 sequence (whole entry): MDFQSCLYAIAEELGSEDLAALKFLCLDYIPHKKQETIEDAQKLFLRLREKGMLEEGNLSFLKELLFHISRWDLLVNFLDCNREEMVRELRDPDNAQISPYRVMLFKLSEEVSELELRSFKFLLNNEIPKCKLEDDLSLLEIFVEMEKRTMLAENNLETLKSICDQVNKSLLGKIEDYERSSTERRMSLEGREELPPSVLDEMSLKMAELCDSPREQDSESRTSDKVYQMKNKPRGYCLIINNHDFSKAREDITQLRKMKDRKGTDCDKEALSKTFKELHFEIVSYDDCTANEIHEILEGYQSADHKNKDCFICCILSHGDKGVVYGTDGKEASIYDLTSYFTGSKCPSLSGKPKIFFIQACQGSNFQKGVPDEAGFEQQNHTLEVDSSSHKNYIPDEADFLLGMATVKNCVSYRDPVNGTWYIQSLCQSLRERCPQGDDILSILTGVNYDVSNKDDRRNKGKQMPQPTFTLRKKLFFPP
Summary of the method: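 Western blot of full-length and cleaved caspase-1 and caspase-8 in J774A.1 cells after nigericin, with tubulin as loading control. Bands quantified as bar graphs.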

J774.A1 [3] = assay: Inhibition of caspase-1 recruitment to inflammasome in LPS-primed immortalized mouse […] cells assessed as nigericin-induced colocalization of caspase-1 and ASC at 5 uM by immunostaining based confocal microscopy; assay type: functional, cell-based
Summary of the method: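 Caspase-1 and ASC colocalization: Pearson's correlation coefficient calculated in 20 to 25 randomly selected cells.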

[4] = molecular target: Nlrp3/Pycard (Mus musculus) (UniProt Q8R4B8+Q9EPB4); assay: Inhibition of NLRP3-ASC interaction in LPS-primed immortalized mouse […] cells at 5 uM by co-immunoprecipitation assay; assay type: cell-based; details: J774.A1
Sequence of Nlrp3/Pycard (Mus musculus) (Q8R4B8 whole entry, looked up): as the sequence (Q8R4B8 whole entry, the tested form may be a part) above
Sequence of Nlrp3/Pycard (Mus musculus) (Q9EPB4 whole entry, looked up): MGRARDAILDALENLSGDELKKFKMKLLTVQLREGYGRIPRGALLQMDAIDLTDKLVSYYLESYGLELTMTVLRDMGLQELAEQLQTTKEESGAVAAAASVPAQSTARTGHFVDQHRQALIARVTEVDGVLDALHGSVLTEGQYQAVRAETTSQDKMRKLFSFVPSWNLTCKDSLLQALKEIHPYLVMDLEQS
Summary of the method: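 Coimmunoprecipitation of endogenous ASC and NLRP3 in immortalized macrophages.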

J774.A1 [5] = assay: Inhibition of pyroptosis in LPS-primed immortalized mouse […] cells assessed as reduction in poly (dA:dT) induced […] secretion by ELISA; assay type: functional, cell-based
Summary of the method: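 J774A.1 cells stimulated with flagellin or poly(dA:dT). IL-1β release measured by ELISA. Mean ± SEM, n ≥ 3 independent experiments.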

Caspase-4 (Mus musculus) = molecular target: T3, Caspase-4 (Mus musculus) (UniProt P70343); assay: Inhibition of pyroptosis-inducing caspase-11 in LPS-primed immortalized mouse […] cells assessed as cell death at 5 uM by LDH assay; assay type: cell-based; details: J774.A1
T3 sequence (whole entry): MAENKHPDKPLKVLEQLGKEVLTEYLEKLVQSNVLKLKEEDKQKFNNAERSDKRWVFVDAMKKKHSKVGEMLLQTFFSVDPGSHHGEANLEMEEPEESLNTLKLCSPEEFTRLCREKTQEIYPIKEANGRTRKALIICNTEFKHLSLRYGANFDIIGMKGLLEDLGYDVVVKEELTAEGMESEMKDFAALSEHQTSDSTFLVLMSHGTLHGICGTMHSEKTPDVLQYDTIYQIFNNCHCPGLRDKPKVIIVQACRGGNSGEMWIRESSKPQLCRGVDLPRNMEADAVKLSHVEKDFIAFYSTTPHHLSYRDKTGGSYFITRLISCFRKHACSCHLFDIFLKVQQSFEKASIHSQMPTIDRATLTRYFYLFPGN
Summary of the method: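 Cell death induced by cytoplasmic LPS in J774A.1 cells, measured by LDH release. Mean ± SEM, n ≥ 3.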

Caspase-1 (Homo sapiens) = molecular target: T4, Caspase-1 (Homo sapiens) (UniProt P29466); assay: Inhibition of ASC-mediated caspase-1 cleavage in human THP1 cells transfected with GFP-tagged ASC at 5 uM FACS analysis; assay type: cell-based; details: THP-1
T4 sequence (whole entry): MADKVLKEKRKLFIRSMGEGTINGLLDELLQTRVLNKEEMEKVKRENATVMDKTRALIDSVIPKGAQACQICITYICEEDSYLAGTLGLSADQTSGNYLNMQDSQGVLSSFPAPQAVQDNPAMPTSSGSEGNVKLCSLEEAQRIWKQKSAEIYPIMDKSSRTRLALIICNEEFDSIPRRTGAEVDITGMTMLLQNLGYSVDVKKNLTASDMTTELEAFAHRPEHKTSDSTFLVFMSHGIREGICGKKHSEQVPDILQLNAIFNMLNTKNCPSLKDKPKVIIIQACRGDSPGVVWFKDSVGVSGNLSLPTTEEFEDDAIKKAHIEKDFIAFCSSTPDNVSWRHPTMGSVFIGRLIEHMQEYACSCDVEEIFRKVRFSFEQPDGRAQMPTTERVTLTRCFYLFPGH

Mus musculus = assay: Antiinflammatory activity against LPS-induced sepsis C57BL/6J mouse model assessed as reduction in serum IL-1beta level at 20 mg/kg, iv administered as single dose for 1 hr prior to LPS challenge and measured after 24 hrs of compound treatment by ELISA; assay type: functional, organism-based
BMDM = assay: Inhibition of pyroptosis in LPS-primed C57BL/6 mouse primary BMDM assessed as reduction in nigericin-induced cell death by LDH assay; assay type: functional, cell-based
Summary of the method: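 Primary murine macrophages primed with LPS and stimulated with nigericin across a dose range. IL-1β release, LDH release and Alamar blue measured. Means ± SE, ≥3 experimental replicates.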

CCOC(CN1C(=O)C(NC(=O)Nc2ccc(C)cc2)(C(F)(F)C(=O)Nc2ccc(C)cc2)c2ccccc21)OCC (stereo not given)
Activity [1]: Active
inhibition [2]: Active
inhibition (Caspase-8 (Mus musculus)): inactive
inhibition (J774.A1 [3]): Active
inhibition [4]: inactive
inhibition (J774.A1 [5]): Active
inhibition (Caspase-4 (Mus musculus)): Active
inhibition (Caspase-1 (Homo sapiens)): Active
Activity (Mus musculus): Active
inhibition (BMDM): Dose-dependent effect
